The target in assay [1] is 5-hydroxytryptamine receptor 2A (Rattus norvegicus) (UniProt P14842). Kind of assay: Displacement of [3H]ketanserin from rat cortical membrane 5-hydroxytryptamine 2A receptor at 10e-7 M. An outline of the steps:
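Single-concentration screen at 10^-7 M: displacement of [3H]ketanserin (1.0 nM) from rat cortical membranes, methysergide as reference. Reported as % inhibition versus binding with no drug, mean of duplicate tubes in one experiment. Checked against a verification screen.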
In general terms: In a radioligand displacement assay an active substance lowers the binding of a labelled ligand.

In assay [2] the target is Adrenergic receptor alpha-1 (Rattus norvegicus) (UniProt P15823+P23944+P43140). Kind of assay: Displacement of [3H]prazosin from Alpha-1 adrenergic receptor of rat cortical membrane at 10e-7 M. An outline of the steps:
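Single-concentration screen at 10^-7 M: displacement of [3H]prazosin (0.5 nM) from rat cortical membranes, prazosin as reference. Reported as % inhibition versus binding with no drug, mean of duplicate tubes in one experiment. Checked against a verification screen.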

Assay [3] deals with D(2) dopamine receptor (Rattus norvegicus) (UniProt P61169). Kind of assay: Displacement of [3H]sulpiride from rat striatal membrane Dopamine receptor D2 at 10e-7 M. An outline of the steps:
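Single-concentration screen at 10^-7 M: displacement of [3H]sulpiride (3.0 nM) from rat striatal membranes, sulpiride as reference. Reported as % inhibition versus binding with no drug, mean of duplicate tubes in one experiment.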

The target of assay [4] is Histamine H1 receptor (Bos taurus) (UniProt P30546). The assay can be described thus: Inhibition of [3H]pyrilamine binding to Histamine H1 receptor of bovine cerebellar membrane at 10e-7 M. An outline of the steps:
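Single-concentration screen at 10^-7 M: displacement of [3H]pyrilamine (2.0 nM) from bovine cerebellar membranes, triprolidine as reference. Reported as % inhibition versus binding with no drug, mean of duplicate tubes in one experiment.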

The target in assay [5] is Norepinephrine transporter (Rattus norvegicus) (UniProt Q9WTR4). The assay can be described thus: Inhibition of [3H]desmethylimipramine binding to […] of rat cortical membrane at 10e-7 M. An outline of the steps:
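Single-concentration screen at 10^-7 M: displacement of [3H]desmethylimipramine (3.0 nM) from rat cortical membranes, desipramine as reference. Reported as % inhibition versus binding with no drug, mean of duplicate tubes in one experiment.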

In assay [6] the test system is Serotonin transporter (Rattus norvegicus). The assay can be described thus: Displacement of [3H]-citalopram from rat forebrain membrane serotonin transporter at 10e-7 M.
Assay [7] deals with Sigma non-opioid intracellular receptor 1 (Sus scrofa). The assay can be described thus: Inhibition of [3H](+)-pentazocine binding to Sigma opioid receptor type 1 of pig brain membranes at 10e-7 M.
Assay [8] addresses T1, 5-hydroxytryptamine receptor 2A (Rattus norvegicus, UniProt P14842). The assay can be described thus: Compound was tested for the inhibition of [3H]ketanserin binding to 5-hydroxytryptamine 2A receptor. An outline of the steps: (§1)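 Radioligand displacement on rat cortical membranes using [3H]ketanserin (1.0 nM), with methysergide as the reference compound. IC50 derived from six test concentrations, each in triplicate, in one experiment. Run at an external screening laboratory.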

The target in assay [9] is T2, Adrenergic receptor alpha-1 (Rattus norvegicus, UniProt P15823+P23944+P43140).
T2 sequence (P15823 whole entry): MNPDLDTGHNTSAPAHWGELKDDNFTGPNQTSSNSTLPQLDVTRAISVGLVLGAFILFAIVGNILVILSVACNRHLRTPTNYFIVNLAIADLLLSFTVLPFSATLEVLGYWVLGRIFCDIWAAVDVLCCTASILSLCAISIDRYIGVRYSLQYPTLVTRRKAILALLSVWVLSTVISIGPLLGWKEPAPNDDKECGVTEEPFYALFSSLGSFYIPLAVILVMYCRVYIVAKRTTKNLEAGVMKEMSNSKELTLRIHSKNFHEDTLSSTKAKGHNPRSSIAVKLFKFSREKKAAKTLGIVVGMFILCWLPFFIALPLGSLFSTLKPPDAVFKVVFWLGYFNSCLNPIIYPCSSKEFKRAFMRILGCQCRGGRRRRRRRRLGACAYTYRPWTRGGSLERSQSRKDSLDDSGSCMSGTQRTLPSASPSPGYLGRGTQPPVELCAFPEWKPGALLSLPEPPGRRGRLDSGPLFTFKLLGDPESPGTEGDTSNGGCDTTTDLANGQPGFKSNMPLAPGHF
T2 sequence (P23944 whole entry): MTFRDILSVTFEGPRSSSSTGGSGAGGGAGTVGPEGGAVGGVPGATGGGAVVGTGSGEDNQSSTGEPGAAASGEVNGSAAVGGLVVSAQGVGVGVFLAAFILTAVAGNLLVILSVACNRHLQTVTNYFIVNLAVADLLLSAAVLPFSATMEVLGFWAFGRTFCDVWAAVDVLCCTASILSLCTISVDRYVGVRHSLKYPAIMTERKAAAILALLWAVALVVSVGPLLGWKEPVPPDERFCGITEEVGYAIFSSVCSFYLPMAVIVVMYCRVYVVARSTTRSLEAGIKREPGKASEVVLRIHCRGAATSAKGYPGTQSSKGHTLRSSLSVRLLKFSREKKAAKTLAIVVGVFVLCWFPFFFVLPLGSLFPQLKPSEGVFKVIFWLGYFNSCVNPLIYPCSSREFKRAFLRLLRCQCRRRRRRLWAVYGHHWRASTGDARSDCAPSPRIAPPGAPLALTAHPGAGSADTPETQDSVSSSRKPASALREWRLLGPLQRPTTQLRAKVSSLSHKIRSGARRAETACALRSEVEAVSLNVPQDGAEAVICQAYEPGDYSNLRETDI
T2 sequence (P43140 whole entry): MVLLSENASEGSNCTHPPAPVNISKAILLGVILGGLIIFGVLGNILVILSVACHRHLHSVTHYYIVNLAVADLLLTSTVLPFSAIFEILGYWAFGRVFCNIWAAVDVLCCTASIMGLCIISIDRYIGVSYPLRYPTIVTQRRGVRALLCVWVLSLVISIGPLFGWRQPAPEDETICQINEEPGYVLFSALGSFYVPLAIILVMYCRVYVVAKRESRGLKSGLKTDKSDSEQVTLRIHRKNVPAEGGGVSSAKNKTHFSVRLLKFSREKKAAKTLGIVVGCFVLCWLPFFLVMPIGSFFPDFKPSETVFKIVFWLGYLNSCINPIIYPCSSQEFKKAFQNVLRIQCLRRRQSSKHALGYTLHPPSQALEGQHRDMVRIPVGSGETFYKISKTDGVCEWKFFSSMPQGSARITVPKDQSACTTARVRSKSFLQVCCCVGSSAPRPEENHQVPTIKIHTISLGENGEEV
Kind of assay: Compound was tested for the inhibition of [3H]-prazosin binding to Alpha-1 adrenergic receptor. It is filed as protein assay. An outline of the steps: (§2)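 Radioligand displacement on rat cortical membranes using [3H]prazosin (0.5 nM), with prazosin as the reference compound. IC50 derived from six test concentrations, each in triplicate, in one experiment. Run at an external screening laboratory.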

Assay [10] addresses T1, 5-hydroxytryptamine receptor 2A. Kind of assay: Compound was tested for it's binding affinity towards 5-hydroxytryptamine 2A receptor. The method in brief:
as §1

Assay [11] addresses T2, Adrenergic receptor alpha-1. Kind of assay: Compound was tested for it's binding affinity towards Alpha-1 adrenergic receptor. It is filed as protein assay. The method in brief:
as §2

The species entered for assay [12] is Rattus norvegicus. The assay can be described thus: In vitro functional activity (pA2) by using isolated rat vas deferens smooth muscle preparation (on adrenergic system). The conditions noted are these: Muscle tissue, read-out: pA2 (converted). The method in brief: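 Vas deferens from male Sprague–Dawley rats (200-300 g), 3-4 preparations, isometric contraction recorded. Cumulative L-noradrenaline concentration-response curves built stepwise once each response was steady.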

For assay [13], the species on record is Rattus norvegicus. The assay can be described thus: In vitro functional activity (pA2) by using isolated rat aorta smooth muscle preparation (on serotonergic system). The conditions noted are these: Muscle tissue, read-out: pA2 (converted). An outline of the steps:
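Aorta strips from male Sprague–Dawley rats (200-300 g), 3-7 preparations, isometric contraction recorded. Cumulative serotonin concentration-response curves built stepwise once each response was steady.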

Assay [14] concerns the target T2, Adrenergic receptor alpha-1. The assay can be described thus: Compound was tested for it's binding affinity towards alpha-1 adrenergic receptor. It is filed as protein assay. An outline of the steps: as §2

pIC50: −log10 of the molar value.

5-hydroxytryptamine receptor 2A (Rattus norvegicus), sequence (P14842 whole entry): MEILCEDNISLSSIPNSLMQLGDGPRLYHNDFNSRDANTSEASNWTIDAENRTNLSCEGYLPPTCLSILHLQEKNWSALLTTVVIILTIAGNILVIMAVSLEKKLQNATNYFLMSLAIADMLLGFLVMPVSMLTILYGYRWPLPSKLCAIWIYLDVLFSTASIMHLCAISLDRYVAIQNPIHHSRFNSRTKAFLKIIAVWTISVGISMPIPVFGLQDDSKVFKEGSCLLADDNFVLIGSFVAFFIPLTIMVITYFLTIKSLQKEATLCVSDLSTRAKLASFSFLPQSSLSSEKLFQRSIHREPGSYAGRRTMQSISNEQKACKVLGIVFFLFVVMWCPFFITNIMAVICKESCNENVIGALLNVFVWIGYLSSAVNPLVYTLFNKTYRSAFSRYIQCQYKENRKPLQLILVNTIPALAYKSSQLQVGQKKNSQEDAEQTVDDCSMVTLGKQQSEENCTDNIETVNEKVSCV
T1 sequence (P14842 whole entry): as above
Norepinephrine transporter (Rattus norvegicus), sequence (Q9WTR4 as listed by the source): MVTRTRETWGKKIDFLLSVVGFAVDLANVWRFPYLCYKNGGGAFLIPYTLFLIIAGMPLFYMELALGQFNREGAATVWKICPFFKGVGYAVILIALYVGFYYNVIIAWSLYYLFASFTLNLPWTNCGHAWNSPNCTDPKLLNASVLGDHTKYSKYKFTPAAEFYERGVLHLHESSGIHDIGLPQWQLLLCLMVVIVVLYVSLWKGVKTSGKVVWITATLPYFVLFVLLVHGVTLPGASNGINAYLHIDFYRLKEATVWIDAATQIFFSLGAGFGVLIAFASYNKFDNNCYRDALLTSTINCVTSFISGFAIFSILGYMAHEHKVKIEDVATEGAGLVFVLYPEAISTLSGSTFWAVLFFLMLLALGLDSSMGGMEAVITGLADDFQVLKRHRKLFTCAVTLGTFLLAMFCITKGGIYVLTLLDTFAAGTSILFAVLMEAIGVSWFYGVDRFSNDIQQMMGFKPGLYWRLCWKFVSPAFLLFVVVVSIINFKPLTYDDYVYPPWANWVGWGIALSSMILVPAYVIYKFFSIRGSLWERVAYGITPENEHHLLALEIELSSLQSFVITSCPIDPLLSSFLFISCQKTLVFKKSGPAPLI
D(2) dopamine receptor (Rattus norvegicus), sequence (P61169 whole entry): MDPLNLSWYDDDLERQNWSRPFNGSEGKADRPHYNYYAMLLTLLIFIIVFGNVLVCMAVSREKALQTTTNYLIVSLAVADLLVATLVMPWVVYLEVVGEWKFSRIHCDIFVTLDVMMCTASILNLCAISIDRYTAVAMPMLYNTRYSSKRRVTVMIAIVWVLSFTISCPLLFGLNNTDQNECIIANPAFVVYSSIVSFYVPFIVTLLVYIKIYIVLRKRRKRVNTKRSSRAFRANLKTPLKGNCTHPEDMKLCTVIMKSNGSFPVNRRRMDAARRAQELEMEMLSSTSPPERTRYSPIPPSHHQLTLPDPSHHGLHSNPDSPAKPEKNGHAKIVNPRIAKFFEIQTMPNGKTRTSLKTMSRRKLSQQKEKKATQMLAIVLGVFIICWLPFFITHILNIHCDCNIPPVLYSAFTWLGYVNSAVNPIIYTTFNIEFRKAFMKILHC
Histamine H1 receptor (Bos taurus), sequence (P30546 whole entry): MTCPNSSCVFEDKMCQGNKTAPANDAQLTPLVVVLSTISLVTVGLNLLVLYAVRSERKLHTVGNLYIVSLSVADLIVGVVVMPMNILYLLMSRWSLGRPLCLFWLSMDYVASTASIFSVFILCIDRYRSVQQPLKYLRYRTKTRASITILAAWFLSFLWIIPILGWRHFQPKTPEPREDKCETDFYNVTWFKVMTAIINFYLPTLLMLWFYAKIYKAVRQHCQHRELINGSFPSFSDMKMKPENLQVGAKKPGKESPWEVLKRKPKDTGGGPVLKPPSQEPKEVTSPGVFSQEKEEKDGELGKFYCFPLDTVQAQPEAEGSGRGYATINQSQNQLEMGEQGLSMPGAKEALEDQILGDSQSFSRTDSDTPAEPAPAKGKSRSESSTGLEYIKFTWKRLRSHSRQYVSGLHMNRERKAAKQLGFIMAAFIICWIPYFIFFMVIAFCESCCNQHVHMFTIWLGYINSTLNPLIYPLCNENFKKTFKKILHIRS

Consider `CC(CN1CCN(c2cccc(Cl)c2)C(C)C1)Cn1nc2ccccn2c1=O` (centres undefined), for which the inhibition is 20% in assay [1]; 7% in [2]; 0% in [3]; 12% in [4]; 0% in assay [5]; 6% in [6]. The compound also yielded an inhibition in [7] of 65%.
In the case of `CN(CCNCCCn1nc2ccccn2c1=O)c1cccc(Cl)c1`, the inhibition in assay [1] worked out at 0%; in assay [2], 12%; in assay [3], 4%; in assay [4] it was 0%; in assay [5], 0%; in [6], 23%. In addition, the inhibition in assay [7] was 65%.
As to `O=c1n(CCCN2CCN(c3cccc(Cl)c3)CC2)nc2ccccn12`, the inhibition in assay [1] turned out to be 78%; in assay [3], 12%; in [4], 5%; in [5] it was 0%.
As to `CC1CN(CCCn2nc3ccccn3c2=O)CCN1c1cccc(Cl)c1` (centres undefined), the inhibition in assay [1] is 34%; in assay [2], 25%; in assay [3] it was 0%; in [4], 7%; in [5] it was 0%; in assay [6], 15%. Also, the inhibition in [7] came out at 68%.
On to `CN(CCCn1nc2ccccn2c1=O)CCNc1cccc(Cl)c1`, for which the inhibition in [1] turned out to be 0%; in [2], 10%; in [3], 2%; in [4] it was 0%; in [5], 4%; in assay [6], 15%. In assay [7], this compound showed an inhibition of 30%.
On to `CC(CCn1nc2ccccn2c1=O)N1CCN(c2cccc(Cl)c2)CC1` (centres undefined), for which the inhibition is 65% in assay [1]; 26% in assay [2]; 2% in assay [3]; 31% in assay [4]; 0% in assay [5]; 63% in assay [6]. In assay [7], this compound had an inhibition of 58%. For the same compound, the pIC50 in assay [8] is 7.77. For the same compound, the IC50 in assay [9] turned out to be 627 nM.
Regarding `CC1CN(CCCn2nc3ccccn3c2=O)C(C)(C)CN1c1cccc(Cl)c1` (centres undefined), the inhibition in assay [1] was 40%; in [2], 11%; in assay [3], 3%; in assay [4] it was 9%; in [5], 0%; in assay [6], 38%. For the same compound, the inhibition in assay [7] turned out to be 81%.
With `C[C@@H]1CN(c2cccc(Cl)c2)CCN1CCCn1nc2ccccn2c1=O`, in assay [10], the negative-log IC50 (pIC50) was 6.63. Also, in [11], the IC50 is 533 nM. Moreover, the Kb is 158 nM in the assay filed under Rattus norvegicus [12] and 12.6 nM in the assay listed under Rattus norvegicus [13].
As to `CC1C(=O)N(c2cccc(Cl)c2)CCN1CCCn1nc2ccccn2c1=O` (centres undefined), the inhibition was 0% in [1]; 2% in assay [2]; 4% in assay [3]; 4% in assay [4]; 0% in assay [5]; 0% in [6]. Besides, the inhibition in assay [7] was 9%.
As to `O=c1n(CCCNCCNc2cccc(Cl)c2)nc2ccccn12`, the inhibition worked out at 4% in assay [1]; 8% in assay [2]; 3% in assay [3]; 0% in [4]; 0% in assay [5]; 10% in [6]. Further, the inhibition in [7] is 29%.
The compound `C[C@H]1CN(c2cccc(Cl)c2)CCN1CCCn1nc2ccccn2c1=O` showed a pIC50 in assay [10] of 7.60. The compound also yielded a half-inhibitory concentration (IC50) in assay [14] of 981 nM. Moreover, the Kb in the assay filed under Rattus norvegicus [12] is 3980 nM; in the assay listed under Rattus norvegicus [13], 3.16 nM.
In the case of `O=C1CN(CCCn2nc3ccccn3c2=O)CCN1c1cccc(Cl)c1`, the inhibition came to 5% in assay [1]; 5% in assay [2]; 0% in assay [3]; 2% in assay [4]; 0% in assay [5]; 2% in assay [6]. Further, the inhibition in assay [7] was found to be 12%.
As for `CCC1CN(c2cccc(Cl)c2)CCN1CCCn1nc2ccccn2c1=O` (centres undefined), the inhibition in assay [1] was found to be 60%; in assay [2], 44%; in assay [3] it was 10%; in assay [4], 14%; in assay [5], 0%; in assay [6] it was 20%. In assay [7], this compound returned an inhibition of 43%. The pIC50 in assay [8] is 6.77. Further, the concentration for half-maximal inhibition (IC50) in assay [9] was 493 nM.
As to `CC(CN1CCN(c2cccc(Cl)c2)CC1)Cn1nc2ccccn2c1=O` (centres undefined), the inhibition in [1] was found to be 52%; in [2], 27%; in assay [3], 3%; in assay [4], 7%; in [5], 0%; in assay [6] it was 4%. Also, the inhibition in assay [7] stood at 34%. In assay [8], this compound had a pIC50 of 7.03. In [9], this compound displayed an IC50 of 531 nM.
Turning to `CC1CN(c2cccc(Cl)c2)CCN1CCCn1nc2ccccn2c1=O` (centres undefined), the inhibition was 69% in assay [1]; 37% in assay [2]; 8% in [3]; 13% in assay [4]; 2% in [5]; 45% in assay [6]. Moreover, the inhibition in assay [7] was 43%. The compound further gave a pIC50 in [8] of 7.51. The compound further gave an IC50 in assay [9] of 471 nM.

The inhibition is the percentage by which the read-out fell short of the control. Low values mean a weak effect, high ones a strong effect. As usually defined, the pIC50 is −log10 of the IC50, conventionally taken in molar units. Low readings indicate a large IC50, high ones a small IC50. The term IC50 denotes the concentration that inhibits the measured activity by half. A high value points to lower potency.
